Results from ChEMBL document CHEMBL3868591, “Melokhanines A-J, Bioactive Monoterpenoid Indole Alkaloids with Diverse Skeletons from Melodinus khasianus” (J Nat Prod, 2016).
pIC50: −log10 of the molar value. Converted amounts (≈) assume the structure as drawn.

How the values were obtained:
[1] = Antifungal activity against Microsporum ferrugineum CBS 457.80 after 48 hrs by broth microdilution method; assay type: functional
Outline: (§1)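 Dermatophyte MICs obtained by broth microdilution in three independent replicates, with griseofulvin as positive control.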

[2] = test system: Microsporum canis; experiment: Antifungal activity against Microsporum canis CBS 113480 after 48 hrs by broth microdilution method; assay type: functional; conditions: CBS 113480, 48 h; outline: as §1
[3] = Antifungal activity against Trichophyton mentagrophytes ATCC 4439 after 48 hrs by broth microdilution method; assay type: functional; outline: as §1
[4] = Antifungal activity against Trichophyton ajelloi E1501 after 48 hrs by broth microdilution method; assay type: functional; conditions: Arthroderma uncinatum; outline: as §1
[5] = Antifungal activity against Trichophyton terrestre after 48 hrs by broth microdilution method; assay type: functional; outline: as §1
[6] = Antifungal activity against Epidermophyton floccosum CBS 566.94 after 48 hrs by broth microdilution method; assay type: functional; outline: as §1
[7] = test system: Nannizzia gypsea; experiment: Antifungal activity against Microsporum gypseum CBS 118893 after 48 hrs by broth microdilution method; assay type: functional; conditions: CBS 118893, 48 h; outline: as §1
[8] = Cytotoxicity against human HL60 cells after 48 hrs by MTT assay; assay type: functional, cell-based; conditions: HL-60, 48 h
Outline: (§2)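 MTT read-out. Each cell line was exposed in triplicate to a range of concentrations for 48 h, with cisplatin as positive control.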

[9] = Cytotoxicity against human A549 cells after 48 hrs by MTT assay; assay type: functional, cell-based; conditions: A549, 48 h; outline: as §2
[10] = Cytotoxicity against human SW480 cells after 48 hrs by MTT assay; assay type: functional, cell-based; conditions: SW480, 48 h; outline: as §2
[11] = test system: Pseudomonas aeruginosa; experiment: Antibacterial activity against Pseudomonas aeruginosa ATCC 27853 after 24 hrs by broth microdilution method; assay type: functional
Outline: (§3)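 MIC determined by broth microdilution, three independent replicates. Strains used were P. aeruginosa ATCC 27853, E. faecalis ATCC 10541, E. coli ATCC 11775, S. aureus […] and K. pneumoniae ATCC 13883. Cefotaxime served as positive control.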

[12] = test system: Enterococcus faecalis; experiment: Antibacterial activity against Enterococcus faecalis ATCC 10541 after 24 hrs by broth microdilution method; assay type: functional; outline: as §3
[13] = test system: Escherichia coli; experiment: Antibacterial activity against Escherichia coli ATCC 11775 after 24 hrs by broth microdilution method; assay type: functional; outline: as §3
[14] = test system: Staphylococcus aureus; experiment: Antibacterial activity against Staphylococcus aureus […] after 24 hrs by broth microdilution method; assay type: functional; outline: as §3
[15] = test system: Klebsiella pneumoniae; experiment: Antibacterial activity against Klebsiella pneumoniae ATCC 13883 after 24 hrs by broth microdilution method; assay type: functional; outline: as §3
[16] = Cytotoxicity against human MCF7 cells after 48 hrs by MTT assay; assay type: functional, cell-based; conditions: MCF7, 48 h; outline: as §2
[17] = Cytotoxicity against human SMMC7721 cells after 48 hrs by MTT assay; assay type: functional, cell-based; conditions: SMMC-7721, 48 h; outline: as §2
[18] = DSM 30083 = JCM 1649 = ATCC 11775, 24 h

Compound | MIC ([11]; ATCC 27853, 24 h) | MIC ([12]; ATCC 10541, 24 h) | MIC [13, 18] | MIC [14] | MIC ([15]; ATCC 13883, 24 h) | pIC50 [8] | pIC50 [9] | pIC50 [10] | pIC50 [16] | pIC50 [17] | further results
COC1=CC(=O)C[C@@H](C)[C@]12Oc1c(Cl)c(OC)cc(OC)c1C2=O [GRISEOFULVIN] | – | – | – | – | – | – | – | – | – | – | MIC [1]: 35 µM (≈ 12.3 µg/mL); MIC [2]: 18 µM (≈ 6.35 µg/mL); MIC [3]: 18 µM (≈ 6.35 µg/mL); MIC [4]: 71 µM (≈ 25 µg/mL); MIC [5]: 35 µM (≈ 12.3 µg/mL); MIC [6]: 9 µM (≈ 3.17 µg/mL); MIC [7]: 9 µM (≈ 3.17 µg/mL)
CC[C@@H]1CN2CC[C@]34c5ccccc5-n5c3c(cc(C(N)=O)c5=O)[C@H]1C[C@H]24 [LEUCONICINE A] | 2 µM (≈ 0.723 µg/mL) | > 150 µM | > 150 µM | > 150 µM | 69 µM (≈ 24.9 µg/mL) | – | – | – | – | – | –
CC[C@@]12CCCN3CC[C@@]4(O)c5ccccc5N(C(=O)CC1)[C@]324 | 2 µM (≈ 0.625 µg/mL) | > 150 µM | > 150 µM | > 150 µM | > 150 µM | – | – | – | – | – | –
CC[C@]12C=Cn3c4c(c5ccccc53)CCN(CCC1)[C@@H]42 | 22 µM (≈ 6.12 µg/mL) | 22 µM (≈ 6.12 µg/mL) | > 150 µM | > 150 µM | > 150 µM | – | – | – | – | – | –
CC[C@@H]1CN2CC[C@]34c5ccccc5-n5c3c(cc(C(=O)O)c5=O)[C@H]1C[C@H]24 [MELODININE C] | 4 µM (≈ 1.45 µg/mL) | > 150 µM | > 150 µM | > 150 µM | 69 µM (≈ 25 µg/mL) | – | – | – | – | – | –
CC[C@@]12CCCN3CCc4c(n(c5ccccc45)C(=O)C1)[C@H]32 | 5 µM (≈ 1.47 µg/mL) | 2 µM (≈ 0.589 µg/mL) | 85 µM (≈ 25 µg/mL) | > 150 µM | > 150 µM | – | – | – | – | – | –
CC[C@@]12CCCN3C(=O)C=C(c4ccccc4NC(=O)CC1)[C@]32O | 5 µM (≈ 1.63 µg/mL) | 2 µM (≈ 0.653 µg/mL) | > 150 µM | > 150 µM | > 150 µM | – | – | – | – | – | –
CC[C@@]12CCCN3CC[C@]4(C(=O)c5ccccc5N4[C@@H](OC)[C@H]1O)[C@H]32 | 18 µM (≈ 6.16 µg/mL) | 73 µM (≈ 25 µg/mL) | 73 µM (≈ 25 µg/mL) | > 150 µM | > 150 µM | < 4.40 | < 4.40 | < 4.40 | < 4.40 | < 4.40 | –
CC[C@]12CCCN(CC[C@]3(O)C(=O)Nc4ccccc43)[C@H]1OCC2 | 19 µM (≈ 6.28 µg/mL) | 75 µM (≈ 24.8 µg/mL) | 19 µM (≈ 6.28 µg/mL) | 75 µM (≈ 24.8 µg/mL) | 150 µM (≈ 49.6 µg/mL) | < 4.40 | < 4.40 | < 4.40 | < 4.40 | < 4.40 | MIC [1]: 75 µM (≈ 24.8 µg/mL); MIC [2]: 38 µM (≈ 12.6 µg/mL); MIC [3]: 150 µM (≈ 49.6 µg/mL); MIC [4]: 150 µM (≈ 49.6 µg/mL); MIC [5]: > 150 µM; MIC [6]: 150 µM (≈ 49.6 µg/mL); MIC [7]: 150 µM (≈ 49.6 µg/mL)
CCO[C@@H]1C[C@@]2(CC)CCCN3CC[C@]4(C(=O)c5ccccc5N14)[C@H]32 | 4 µM (≈ 1.36 µg/mL) | 147 µM (≈ 50 µg/mL) | 147 µM (≈ 50 µg/mL) | > 150 µM | > 150 µM | < 4.40 | < 4.40 | < 4.40 | < 4.40 | < 4.40 | –
CC[C@@]12CCCN3CC[C@]4(C(=O)c5ccccc5N4[C@H](OC)C1)[C@H]32 | 5 µM (≈ 1.63 µg/mL) | 5 µM (≈ 1.63 µg/mL) | 150 µM (≈ 49 µg/mL) | > 150 µM | > 150 µM | < 4.40 | < 4.40 | < 4.40 | < 4.40 | < 4.40 | –
CO[C@H]1CCN2CCc3c([nH]c4ccccc34)[C@@]3(C(=O)O)CCC=C1[C@H]23 | 4 µM (≈ 1.41 µg/mL) | 71 µM (≈ 25 µg/mL) | 71 µM (≈ 25 µg/mL) | > 150 µM | > 150 µM | < 4.40 | < 4.40 | < 4.40 | < 4.40 | < 4.40 | –
CC[C@]12C=CN3c4ccccc4C(=O)[C@]34CCN(CCC1)[C@H]24 | 2 µM (≈ 0.589 µg/mL) | 42 µM (≈ 12.4 µg/mL) | > 150 µM | > 150 µM | > 150 µM | < 4.40 | < 4.40 | < 4.40 | < 4.40 | < 4.40 | –
CC[C@@]12CCCN3CC[C@@H](c4ccccc4NC(=O)CC1)[C@]32O | 5 µM (≈ 1.57 µg/mL) | 39 µM (≈ 12.3 µg/mL) | > 150 µM | > 150 µM | > 150 µM | < 4.40 | < 4.40 | < 4.40 | < 4.40 | < 4.40 | –

Further lines, with some results ahead:

MIC ([11]; ATCC 27853, 24 h) | MIC ([12]; ATCC 10541, 24 h) | MIC [13, 18] | MIC [14] | MIC ([15]; ATCC 13883, 24 h) | Compound | pIC50 [8] | pIC50 [9] | pIC50 [10] | pIC50 [16] | pIC50 [17] | further results
2 µM (≈ 0.621 µg/mL) | 5 µM (≈ 1.55 µg/mL) | > 150 µM | > 150 µM | > 150 µM | CC[C@@]12CCCN3CC[C@]4(C(=O)c5ccccc5N4C(=O)C1)[C@H]32 | < 4.40 | < 4.40 | < 4.40 | < 4.40 | < 4.40 | –
2 µM (≈ 0.749 µg/mL) | 66 µM (≈ 24.7 µg/mL) | 66 µM (≈ 24.7 µg/mL) | > 150 µM | 133 µM (≈ 49.8 µg/mL) | CCC1=CN2CC[C@]34c5ccccc5-n5c3c(cc(C(=O)OC)c5=O)[C@H]1C[C@H]24 | – | – | – | – | – | –
– | – | – | > 150 µM | – | RAUWOLFIA SERPENTINA | – | – | – | – | – | MIC [11]: 4 µM; MIC [12]: 71 µM; MIC ([13]; DSM 30083 = JCM 1649 = ATCC 11775): 142 µM; MIC [15]: > 150 µM
19 µM (≈ 6.2 µg/mL) | 19 µM (≈ 6.2 µg/mL) | 76 µM (≈ 24.8 µg/mL) | 19 µM (≈ 6.2 µg/mL) | > 150 µM | CC[C@@]12CCCN3C(=O)C[C@H]4c5cc(O)ccc5N(C(=O)CC1)C432 (some centres undefined) | – | – | – | – | – | –
0.4 µM (≈ 0.182 µg/mL) | 0.4 µM (≈ 0.182 µg/mL) | 1.7 µM (≈ 0.774 µg/mL) | 0.4 µM (≈ 0.182 µg/mL) | 1.7 µM (≈ 0.774 µg/mL) | CO/N=C(\C(=O)N[C@@H]1C(=O)N2C(C(=O)O)=C(COC(C)=O)CS[C@H]12)c1csc(N)n1 [CEFOTAXIME] | – | – | – | – | – | –
2 µM (≈ 0.709 µg/mL) | 18 µM (≈ 6.38 µg/mL) | > 150 µM | > 150 µM | > 150 µM | C/C=C1/CN2CCc3c([nH]c4ccccc34)[C@@H]2C[C@@H]1[C@H](CO)C(=O)OC | – | – | – | – | – | –
19 µM (≈ 6.24 µg/mL) | 75 µM (≈ 24.6 µg/mL) | 150 µM (≈ 49.3 µg/mL) | > 150 µM | 150 µM (≈ 49.3 µg/mL) | CC[C@@]12CCCN3CC[C@]4(C(=O)c5ccccc5N4[C@@H](O)[C@H]1O)[C@H]32 | < 4.40 | < 4.40 | < 4.40 | < 4.40 | < 4.40 | –
2 µM (≈ 0.645 µg/mL) | 19 µM (≈ 6.13 µg/mL) | > 150 µM | > 150 µM | 77 µM (≈ 24.8 µg/mL) | CC[C@]12CCCn3c(C=O)cc(c31)-c1ccccc1NC(=O)CC2 [RHAZINAL] | – | – | – | – | – | –
19 µM (≈ 6.2 µg/mL) | 150 µM (≈ 49 µg/mL) | 75 µM (≈ 24.5 µg/mL) | > 150 µM | > 150 µM | CC[C@@]12CCCN3CC[C@]4(C(=O)c5ccccc5N4[C@@H](OC)C1)[C@H]32 | < 4.40 | < 4.40 | < 4.40 | < 4.40 | < 4.40 | –
